Compounds with a hit are over-represented: about 11% of the library has one in this group of screens.
G6PDH counter: inhibits Leuconostoc G6PDH, flagging false hits in G6PDH-based assays. inhibition, % at 5 µM. AID 1020. hit rate 0.12% among 200,000. Purified L. mesenteroides G6PDH, diaphorase/resazurin coupled fluorescence, 45 min
Diaph act CS: diaphorase activation or chemical reduction counter-screen. AID 1229. activation factor at 20 µM. Diaphorase/resazurin coupled assay, resorufin fluorescence, 16 min; active compounds read high; 1 = vehicle wells, 0 = NADH-free wells. hit rate 0.005% among 190,000;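 active means diaphorase activity raised at least twofold by the compound at 20 µM; inactive means activation factor below 2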
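Material: Purified diaphorase enzyme from Clostridium kluyveri | Buffer or medium: 50 mM HEPES pH 7.4 with 4.542 mM MgCl2, 0.005% Tween 20 | Times: 16 min enzyme reaction, ambient temperature | Signal: Red resorufin fluorescence at 544/590 nm excitation/emission | Measure: Increased resorufin signal from activators or reducing compounds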
Lmaj promast: Leishmania major promastigote growth inhibition. Leishmania major promastigotes, resazurin fluorescence viability. inhibition, % at 10 µM. hit rate 9% among 200,000. AID 1063;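 further: promastigotes grown with compound for 44 hours at 28 °C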
Diaph inh CS: inhibits diaphorase or chemically oxidizes, flagging diaphorase assay artifacts | inhibition, % at 20 µM | AID 1217 | hit rate 0.69% among 190,000 | diaphorase resazurin-to-resorufin fluorescence, NADH, 16 min; bacterial (C. kluyveri) enzyme, not human;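 active means primary screen inhibition at 20 µM above a set limit, cut at about 50% in these data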
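Test system: Clostridium kluyveri diaphorase enzyme / Quantity: diaphorase at 0.14 U/mL in enzyme working solution / Incubation: 16-min room-temperature incubation before reading / Benchmarks: NADH-free wells as positive control, DMSO-only neutral wells / Signal: resorufin fluorescence 544/590 nm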
WT yeast gro inh: growth inhibition of WT yeast, mitochondrial fusion screen | mitochondrial fusion phenotypic screen, WT strain | inhibition, % at 10 µM | hit rate 2.1% among 190,000 | AID 1362; in the data active means inhibition above about 58%; tested in S. cerevisiae
Hits are given with their value; . = inactive; / = no result given. Unless noted, no stated cut-off is given here; in the data, active means inhibition above about 50%; inactive means the rest.

SMILES	G6PDH counter	Diaph act CS	Lmaj promast	Diaph inh CS	WT yeast gro inh
O=C(c1cc(C(=O)NCc2ccc(Cl)cc2)c(=O)n(Cc2ccc(Cl)cc2)c1)c1cc(F)ccc1O	.	.	.	.	.
O=C1NC(=O)N(Cc2ccccc2)C(=O)/C1=C\C=C\c1ccco1	.	.	77	.	.
CN1C(=O)c2ccccc2NC(=O)C1Cc1ccccc1 (stereo unspecified)	.	.	.	.	.
CN1OC[C@@H]2COc3ccc4ccccc4c3[C@@H]21	.	.	.	.	.
Cc1ccc(/C=C2\C(=O)NC(=O)N(CCc3ccc(F)cc3)C2=O)s1	.	.	.	.	.
CCc1ccc(N2C(=O)NC(=O)C(CCc3ccncc3)(CCc3ccncc3)C2=O)cc1	.	.	.	.	.
CC(C)c1cccc(C(C)C)c1OCCn1ccnc1	.	.	94	.	.
Fc1ccc(CNCCc2ccccc2)cc1	.	.	.	.	.
CN1CCN(c2ccc([N+](=O)[O-])c(N/N=C3\CN4CCC3CC4)c2)CC1	.	.	92	.	.
C1=C(CCNCc2ccccc2)CCCC1	.	.	73	.	.
Fc1ccc2c(c1)nnn2C1CCN(Cc2nnnn2CCc2ccccc2)CC1	.	.	.	.	.
CCOC(=O)c1c(-n2c(C)cc(/C=C3\C(=O)NC(=O)N(C)C3=O)c2C)sc2c1CCCC2	.	.	92.5	.	.
CCC(C)N1C(=O)/C(=C\c2cc3c4c(c2)CCCN4CCC3)C(=O)NC1=S (stereo unspecified)	.	.	98	.	.
CC(C)NS(=O)(=O)c1ccc(OCC(=O)N2CCN(Cc3ccc4c(c3)OCO4)CC2)c(Cl)c1	.	.	55.9	.	.
CCCNC(=O)c1c(N)n(Cc2ccco2)c2nc3ccccc3nc12	.	.	.	.	.
O=C(Cc1ccc(Cl)c(Cl)c1)NCC1(N2CCOCC2)CCCCC1	.	.	.	.	.
CCN1C(=O)/C(=C\c2ccc([N+](=O)[O-])s2)C(=O)NC1=S	.	.	99.4	.	.
Cc1ccc(O)c(C(=O)c2cc(C(=O)NCCC(C)C)c(=O)n(CCC(C)C)c2)c1	.	.	81.5	.	.
C/C(=N\Nc1ccccc1)c1c(O)n(C)c(=O)n(C)c1=O	.	.	76	.	.
Nc1nnc(CCN2CCCCC2)s1	.	.	.	.	.
Cc1cc(C)c(S(=O)(=O)NCC2CCC(C(=O)N3CCC4(CC3)OCCO4)CC2)c(C)c1 (stereo unspecified)	.	.	.	.	.
CSc1ccc(CN2CCN(C(=O)COc3cccc(C)c3)CC2)cc1	.	.	86.6	.	.
Cc1ccc(C2N(c3cc(C)on3)C(=O)C3CCCN32)cc1 (stereo unspecified)	.	.	.	.	.
Cc1cc(S(=O)(=O)NCC(C)C)ccc1OCC(=O)N1CCN(Cc2ccccc2)CC1	.	.	.	.	.
COc1ccccc1CCNCc1ccc(OC)c(OC)c1OC	.	.	.	.	.
SMILES	G6PDH counter	Diaph act CS	Lmaj promast	Diaph inh CS	WT yeast gro inh
CC(C)CNC(=O)c1c(N)n(Cc2ccc3c(c2)OCO3)c2nc3ccccc3nc12	.	.	67.5	.	.
Cc1ccc(S(=O)(=O)NC(Cc2cnc[nH]2)C(=O)O)cc1 (stereo unspecified)	.	.	.	.	.
COc1ccc(/C=C/C(=O)c2c(O)n(CCC3=CCCCC3)c(=O)[nH]c2=O)cc1	.	.	77	.	.
CC(=O)c1cccc(OCC(O)CN2CC=C(c3ccccc3)CC2)c1 (stereo unspecified)	.	.	93.7	.	.
COc1c2c(cc3c1OCO3)CC[N+](C)=C2	.	.	.	83	.
CCOC(=O)c1ccc(N=Cc2c(O)n(-c3ccccc3F)c(=S)[nH]c2=O)cc1	.	.	61.2	.	.
COc1ccccc1Sc1ccccc1CC(C)N (stereo unspecified)	.	.	95	.	.
CCC(C)(C)n1nnnc1C(c1cccs1)N1CC=C(c2ccc(F)cc2)CC1 (stereo unspecified)	.	.	.	.	72
O=C(Nc1ccc(F)cc1)N1CC2CC(C1)c1cccc(=O)n1C2 (stereo unspecified)	.	.	.	.	73
CN1C(=O)N(C)C(=O)C2(Cc3c(ccc4ccccc34)N(C)C2)C1=O	.	.	.	67	.

Assay outcomes from PubChem.
